From ChEMBL document CHEMBL1149211, “Synthesis of 1,7-annulated indoles and their applications in the studies of cyclin dependent kinase inhibitors” (Bioorg Med Chem Lett, 2004) come the findings set out here.

Values after ≈ are worked out from the molar mass of the structure shown.

The target of data set [1] is T1, Cyclin-dependent kinase 4/cyclin D1 (Homo sapiens, UniProt P11802). Kind of data set: Inhibition of Cyclin D1-cyclin-dependent kinase 4. The class given is protein-complex assay. An outline of the steps: (§1)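 Cyclin D1/CDK4 enzyme inhibition determined by measuring phosphorylation of Rb protein; staurosporine included as standard; IC50 derived.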
The test system of data set [2] is HCT-116. Kind of data set: Antiproliferative activity against HCT116 (human colon carcinoma) cell line. The format is functional, cell-based.
For another data set, the system named is NCI-H460. Kind of data set: Antiproliferative activity against NCIH-460 (human lung) cell line. The class given is functional, cell-based.
Data set [3] can be described thus: Solubility measured in 10% solution in EtOH. The format is physicochemical. Conditions: read-out: S. The procedure, abridged:
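Solubility determined in 10% solutol in ethanol.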

Data set [4] deals with Cyclin-dependent kinase 2/cyclin E (Homo sapiens, UniProt P24941). Kind of data set: Inhibition of Cyclin E-cyclin-dependent kinase 2 mediated RbING-phosphorylation. The class given is protein-complex assay. An outline of the steps:
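Cyclin E/CDK2 enzyme assay following substrate phosphorylation, with Rb^ING as substrate; staurosporine run as standard; IC50 reported.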

The target in data set [5] is Cyclin-dependent kinase 4 (Homo sapiens) (UniProt P11802). Kind of data set: Inhibition of CDK4-specific Rb-S780 phosphorylation of HCT116 cells at 2xIC50 for 24 hr. The class given is functional, cell-based. Conditions: HCT-116. The procedure, abridged:
(§2)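 HCT-116 colon carcinoma cells treated 24 h with compound at 1× and 2× its antiproliferation IC50; Rb phosphorylation at Ser780 measured by Western blot with phospho-specific antibody; value expressed as % pRb inhibition.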

Data set [6] has the same target. Kind of data set: Inhibition of CDK4-specific Rb-S780 phosphorylation of HCT116 cells at 1xIC50 for 24 hr. The class given is functional, cell-based. Conditions: HCT-116. An outline of the steps:
as §2

Data set [7] has as its system HCT-116. Kind of data set: G1 cell cycle arrest (fold increase over control) in HCT116 cells at 3*IC50. The format is functional, Homo sapiens. The procedure, abridged:
(§3)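 HCT-116 cells exposed to compound for 24 h, then analysed by flow cytometry; G1 arrest expressed as fold increase of G1 population over untreated control.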

The subject of data set [8] is HCT-116. Kind of data set: G1 cell cycle arrest (fold increase over control) in HCT116 cells at IC50. The class given is functional, Homo sapiens. The procedure, abridged: as §3
Data set [9] has as its target cAMP-dependent protein kinase (PKA) (Homo sapiens, UniProt P22694+P17612+P22612). Kind of data set: Inhibition of protein kinase A mediated histone phosphorylation. The class given is protein assay. An outline of the steps:
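PKA enzyme assay measuring phosphorylation of histone substrate; staurosporine used as standard; IC50 reported.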

The target in data set [10] is T1, Cyclin-dependent kinase 4/cyclin D1. Kind of data set: Inhibition of Cyclin D1-cyclin-dependent kinase 4 mediated Rb21-phosphorylation. The class given is protein-complex assay. The conditions noted are these: in the assay text read “RbING-phosphorylation” for “Rb21-phosphorylation”. An outline of the steps: as §1

Sequence of Cyclin-dependent kinase 4 (Homo sapiens) (P11802 whole entry): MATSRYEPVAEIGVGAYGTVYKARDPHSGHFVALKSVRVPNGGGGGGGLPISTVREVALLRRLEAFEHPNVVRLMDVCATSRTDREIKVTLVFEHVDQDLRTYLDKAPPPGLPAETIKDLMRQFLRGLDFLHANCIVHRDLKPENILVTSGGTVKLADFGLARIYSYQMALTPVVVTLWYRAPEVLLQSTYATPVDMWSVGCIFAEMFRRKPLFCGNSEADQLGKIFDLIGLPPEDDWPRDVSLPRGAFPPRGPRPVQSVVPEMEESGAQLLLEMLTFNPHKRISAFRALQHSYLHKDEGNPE
T1 sequence (P11802 whole entry): as above
T1 sequence (P24385 whole entry, further chain): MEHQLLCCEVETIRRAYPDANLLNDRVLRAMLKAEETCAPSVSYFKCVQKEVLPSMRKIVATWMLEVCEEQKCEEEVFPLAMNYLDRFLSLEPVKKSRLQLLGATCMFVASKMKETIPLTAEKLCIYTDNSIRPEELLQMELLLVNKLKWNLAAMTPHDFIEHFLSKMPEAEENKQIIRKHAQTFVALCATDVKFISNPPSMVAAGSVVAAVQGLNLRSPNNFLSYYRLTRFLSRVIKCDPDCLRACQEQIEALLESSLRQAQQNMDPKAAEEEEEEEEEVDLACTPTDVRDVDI

Take `COC(=O)CC(NCC1Cc2cccc3c(C4=C(c5c[nH]c6cc(F)ccc56)C(=O)NC4=O)cn(c23)C1)C(=O)OC` (stereo not given): the IC50 (as a rule, the concentration that inhibits the measured activity by half) was 671 nM in data set [1], over 10000 nM in the data set on HCT-116 [2] and over 10000 nM with NCI-H460.

`O=C1NC(=O)c2c1c1c3ccccc3[nH]c1c1c2c2cccc3c2n1CC(CO)C3` (stereo not given): the solubility in data set [3] is 120 µg/mL (≈ 303 µM). The half-maximal inhibitory concentration (IC50) in [1] was 71 nM; in [4], 217 nM; in the data set on HCT-116 [2], 910 nM; in the data set with NCI-H460, 960 nM; in data set [9] it was over 2 µM. Moreover, the inhibition (commonly the percentage by which the read-out fell short of the control) in data set [5] was 55%; in data set [6], 21%. The Fold increase in the data set on HCT-116 [7] is reported as 1.95; in the data set with HCT-116 [8], 2.04.

For `O=C1NC(=O)c2c1c1c3ccccc3ccc1c1c2c2cccc3c2n1C(CO)CC3` (stereo not given), the solubility in data set [3] is 2780 µg/mL (≈ 6840 µM). The IC50 in data set [1] was 175 nM; in the data set on HCT-116 [2], 1120 nM; with NCI-H460 it was 540 nM; in [9], over 2 µM. Also, the Fold increase amounted to 1.32 in the data set on HCT-116 [7] and 1.17 in the data set with HCT-116 [8].

`CN(C)CC1Cc2cccc3c(C4=C(c5c[nH]c6ccccc56)C(=O)NC4=O)cn(c23)C1` (stereo not given): the 50% inhibitory concentration (IC50) came to 898 nM in data set [1], 770 nM in the data set with HCT-116 [2] and 4750 nM in the data set with NCI-H460. Besides, the figures for the Fold increase with HCT-116 [7] and in the data set on HCT-116 [8] were 1.17 and 1, respectively.

As for `COc1ccc2c(c1)[nH]c1c2c2c(c3c4cccc5c4n(c13)CC(CO)C5)C(=O)NC2=O` (stereo not given), in data set [3], the solubility came to 490 µg/mL (≈ 1150 µM). For the same compound, the concentration for half-maximal inhibition (IC50) is 15 nM in [1]; 284 nM in data set [4]; 1830 nM in the data set on HCT-116 [2]; 1960 nM with NCI-H460; over 2 µM in [9]. The inhibition in data set [5] worked out at 77%; in data set [6], 69%. Moreover, the Fold increase in the data set with HCT-116 [7] was 2; with HCT-116 [8], 1.8.

With `O=C1NC(=O)c2c1c1c3ccccc3ccc1c1c2c2cccc3c2n1CCC3CO` (stereo not given), the half-inhibitory concentration (IC50) in data set [1] is 210 nM; with HCT-116 [2] it was 1250 nM; in the data set with NCI-H460, 1720 nM; in [9], over 2 µM. Moreover, the Fold increase in the data set on HCT-116 [7] worked out at 1.3; with HCT-116 [8] it was 1.2.

Turning to `O=C1NC(=O)c2c1c1c3ccc(C(F)(F)F)cc3[nH]c1c1c2c2cccc3c2n1CC(CO)C3` (stereo not given), the solubility in [3] was 4810 µg/mL (≈ 10400 µM). The IC50 in [1] is 23 nM; with HCT-116 [2], 1250 nM; in the data set on NCI-H460, 690 nM; in [9], over 2 µM. The results for the Fold increase in the data set with HCT-116 [7] and in the data set with HCT-116 [8] were 1.47 and 1.34, respectively.

Regarding `O=C1NC(=O)c2c1c1c3ccccc3[nH]c1c1c2c2cccc3c2n1CC(CO)CC3` (stereo not given), in data set [3], the solubility came to 1070 µg/mL (≈ 2610 µM). The half-maximal inhibitory concentration (IC50) in data set [1] came out at 126 nM; with HCT-116 [2] it was 540 nM; in the data set on NCI-H460 it was 330 nM. For the same compound, the inhibition came to 85% in [5] and 71% in [6]. The Fold increase is recorded as 1.9 in the data set on HCT-116 [7] and 1.8 in the data set on HCT-116 [8].

`O=C1NC(=O)c2c1c1c3ccccc3ccc1c1c2c2cccc3c2n1CC(CO)C3` (stereo not given): the IC50 in data set [1] was 72 nM; in data set [4], over 2000 nM; with HCT-116 [2] it was 940 nM; in the data set on NCI-H460 it was 740 nM; in data set [9] it was over 2 µM. The values for the Fold increase with HCT-116 [7] and in the data set with HCT-116 [8] were 1.64 and 1.14, respectively.

In the case of `CNCC1Cc2cccc3c(C4=C(c5c[nH]c6cc(F)ccc56)C(=O)NC4=O)cn(c23)C1.Cl` (stereo not given), the half-maximal inhibitory concentration (IC50) in [1] stood at 8 nM; with HCT-116 [2], 1730 nM; in the data set on NCI-H460, 5150 nM; in data set [9], 0.383 µM.

Turning to `Cn1ccc2ccc3c(c4c(c5c6cccc7c6n(c35)CC(CO)C7)C(=O)NC4=O)c21` (stereo not given), the 50% inhibitory concentration (IC50) in data set [1] was 84 nM; in data set [4], 650 nM; in the data set with HCT-116 [2], 680 nM; in the data set on NCI-H460, 210 nM. Moreover, the Fold increase in the data set on HCT-116 [7] is listed as 2.25; with HCT-116 [8], 1.13.

Regarding `O=C1NC(=O)c2c1c1c3ccc(F)cc3[nH]c1c1c2c2cccc3c2n1CC(CO)C3` (stereo not given), the solubility in data set [3] was 890 µg/mL (≈ 2150 µM). For the same compound, the IC50 in data set [1] was 22 nM; in data set [4] it was 141 nM; with HCT-116 [2], 360 nM; in the data set on NCI-H460, 430 nM; in [9], over 2 µM. In addition, the results for the inhibition in data set [5] and in data set [6] were 53% and 25%, respectively. Besides, the Fold increase in the data set with HCT-116 [7] stood at 2.32; in the data set with HCT-116 [8] it was 1.67.

For `O=C1NC(=O)c2c1c1c3ccc(F)cc3[nH]c1c1c2c2cccc3c2n1C(CO)CC3` (stereo not given), the solubility in [3] was determined as 620 µg/mL (≈ 1500 µM). Besides, the IC50 in data set [1] was 2 nM; in data set [4], 79 nM; in the data set with HCT-116 [2], 820 nM; with NCI-H460, 260 nM; in [9] it was 3.02 µM. The values for the Fold increase in the data set on HCT-116 [7] and in the data set on HCT-116 [8] were 2.12 and 1.7, respectively.

For the compound `O=C1NC(=O)c2c1c1c3ccc(Br)cc3[nH]c1c1c2c2cccc3c2n1CC(CO)C3` (stereo not given), in data set [3], the solubility was 830 µg/mL (≈ 1750 µM). Besides, the IC50 in data set [1] was 10 nM; in [4], over 2000 nM; in the data set with HCT-116 [2], 500 nM; in the data set on NCI-H460, 360 nM; in data set [9], over 2 µM. Also, the inhibition in data set [5] stood at 74%; in data set [6], 56%. This compound also gave a Fold increase with HCT-116 [8] of 1.6.

Turning to `O=C1NC(=O)c2c1c1c3ccccc3[nH]c1c1c2c2cccc3c2n1C(CO)CC3` (stereo not given), in data set [3], the solubility stood at 570 µg/mL (≈ 1440 µM). Further, the concentration for half-maximal inhibition (IC50) stood at 18 nM in [1]; 219 nM in data set [4]; 920 nM in the data set on HCT-116 [2]; 820 nM in the data set with NCI-H460; 0.858 µM in [9]. For the same compound, the inhibition is 65% in data set [5] and 53% in [6]. Besides, the Fold increase worked out at 1.51 with HCT-116 [7] and 1.32 with HCT-116 [8].

With `O=C1NC(=O)c2c1c1c3ccccc3[nH]c1c1c2c2cccc3c2n1CCC3CO` (stereo not given), the half-maximal inhibitory concentration (IC50) in [1] was 31 nM; with HCT-116 [2], 370 nM; in the data set with NCI-H460 it was 540 nM; in [9], over 2 µM. The inhibition in data set [5] was 23%; in data set [6] it was 0%. The figures for the Fold increase in the data set on HCT-116 [7] and in the data set with HCT-116 [8] were 1.44 and 1.17, respectively.

For the compound `NC(=O)[C@@H]1CCCN1CC1Cc2cccc3c(C4=C(c5c[nH]c6cc(F)ccc56)C(=O)NC4=O)cn(c23)C1` (stereo not given in full), the values for the 50% inhibitory concentration (IC50) (in data set [10]; in the data set with HCT-116 [2]; in the data set on NCI-H460) were over 2000 nM, over 10000 nM and over 10000 nM, respectively.

Take `O=C1NC(=O)C(c2cn3c4c(cccc24)CC(CCl)C3)=C1c1c[nH]c2cc(F)ccc12` (stereo not given): the IC50 in data set [1] was 64 nM; in the data set on HCT-116 [2], 3270 nM; with NCI-H460, 5650 nM; in data set [9], over 20 µM.
